This is an account of results in ChEMBL document CHEMBL3124871, “Synthesis and pharmacological characterization of 1-benzyl-4-aminoindole-based thyroid hormone receptor β agonists” (Bioorg Med Chem, 2014).

Data set [1] concerns Rattus norvegicus. Nature of the data set: Toxicity in cholesterol-fed Sprague-Dawley rat assessed as total T4 level at 6 mg/kg/day, po qd for 1 week measured 3 to 6 hrs post last dose (reference value: 3.8 +/- 0.9 ug/dl). The data set is classed as organism-based. Details: route oral. The conditions noted are these: in vivo.
The test system of data set [2] is HepG2. The data set is described as follows: Selectivity ratio of EC50 for human recombinant transfected in human HepG2 cells to EC50 for human recombinant TRbeta1 transfected in human HepG2. The data set is classed as cell-based.
The target of data set [3] is T1, Thyroid hormone receptor beta (Homo sapiens, UniProt P10828).
T1 sequence (P10828 whole entry): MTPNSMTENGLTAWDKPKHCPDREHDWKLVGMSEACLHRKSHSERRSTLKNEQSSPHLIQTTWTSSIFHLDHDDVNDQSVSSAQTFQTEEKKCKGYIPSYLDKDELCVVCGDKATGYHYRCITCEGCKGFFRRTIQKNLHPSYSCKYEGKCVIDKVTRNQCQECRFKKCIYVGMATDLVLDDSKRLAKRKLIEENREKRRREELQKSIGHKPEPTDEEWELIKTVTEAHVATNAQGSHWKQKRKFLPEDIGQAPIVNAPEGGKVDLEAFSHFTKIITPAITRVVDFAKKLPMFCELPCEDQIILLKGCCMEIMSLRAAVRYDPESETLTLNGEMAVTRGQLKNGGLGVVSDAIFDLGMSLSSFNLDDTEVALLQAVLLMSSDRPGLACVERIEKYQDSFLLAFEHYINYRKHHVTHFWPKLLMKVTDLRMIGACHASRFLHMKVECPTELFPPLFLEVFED
The data set is described as follows: Displacement of [125I]-Triiodothyronine from human recombinant TRbeta1 ligand binding domain after 2 to 3 hrs by beta counting. Background: In a radioligand displacement assay an active substance lowers the binding of a labelled ligand.

The test system of data set [4] is Rattus norvegicus. The data set is described as follows: Reduction in plasma total cholesterol in cholesterol-fed Sprague-Dawley rat at 6 mg/kg/day, po qd for 1 week measured 3 to 6 hrs post last dose (reference value: 190 +/- 49 mg/dl). The data set is classed as functional.
Data set [5] concerns Rattus norvegicus. Nature of the data set: Toxicity in cholesterol-fed Sprague-Dawley rat assessed as total T4 level at 150 mg/kg/day, po qd for 1 week measured 3 to 6 hrs post last dose (reference value: 3.8 +/- 0.9 ug/dl). As to conditions: in vivo. The data set is classed as organism-based. Details: route oral.
Data set [6] has as its system Rattus norvegicus. The data set is described as follows: Reduction in plasma free cholesterol in cholesterol-fed Sprague-Dawley rat at 6 mg/kg/day, po qd for 1 week measured 3 to 6 hrs post last dose (reference value: 36 +/- 9 mg/dl). The class given is functional.
The subject of data set [7] is Rattus norvegicus. The data set is described as follows: Toxicity in cholesterol-fed Sprague-Dawley rat assessed as heart weight at 6 mg/kg/day, po qd for 1 week measured 3 to 6 hrs post last dose (reference value: 1.14 +/- 0.12 g). The data set is classed as organism-based. Details: route oral. As to conditions: in vivo.
The test system of data set [8] is Rattus norvegicus. Nature of the data set: Toxicity in cholesterol-fed Sprague-Dawley rat assessed as heart rate at 6 mg/kg/day, po qd for 1 week measured 3 to 6 hrs post last dose (reference value: 383.0 +/- 26.7 bpm). Details: route oral. The data set is classed as organism-based. The conditions noted are these: in vivo.
For data set [9], the target named is T1, Thyroid hormone receptor beta. The data set is described as follows: Agonist activity at human recombinant TRbeta1 transfected in human HepG2 cells after 8 to 10 hrs by alkaline phosphatase reporter gene assay. The class given is cell-based. In general terms: In a reporter assay the amount or activity of a reporter protein is the signal.
The test system of data set [10] is Rattus norvegicus. Nature of the data set: Reduction in plasma HDL-cholesterol in cholesterol-fed Sprague-Dawley rat at 6 mg/kg/day, po qd for 1 week measured 3 to 6 hrs post last dose (reference value: 22 +/- 6 mg/dl). The data set is classed as functional.
In data set [11] the test system is Rattus norvegicus. The data set is described as follows: Toxicity in cholesterol-fed Sprague-Dawley rat assessed as TSH level at 6 mg/kg/day, po qd for 1 week measured 3 to 6 hrs post last dose (reference value: 3.0 +/- 1.0 uIU/ml). Details: route oral. The data set is classed as organism-based. As to conditions: in vivo.
Data set [12] relates to Rattus norvegicus. The data set is described as follows: Toxicity in cholesterol-fed Sprague-Dawley rat assessed as heart weight at 150 mg/kg/day, po qd for 1 week measured 3 to 6 hrs post last dose (reference value: 1.14 +/- 0.12 g). The class given is organism-based. As to conditions: in vivo. Details: route oral.
The target of data set [13] is T1, Thyroid hormone receptor beta. Nature of the data set: Agonist activity at human recombinant TRbeta1 transfected in CV-1 cells after 8 to 10 hrs by alkaline phosphatase reporter gene assay. The class given is cell-based.
The subject of data set [14] is CV-1. Nature of the data set: Selectivity ratio of EC50 for human recombinant transfected in CV-1 cells to EC50 for human recombinant TRbeta1 transfected in CV-1 cells. The data set is classed as cell-based. The method, boiled down:
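CV-1 monkey kidney cells grown in DMEM with 10% FBS for 24 h at 37 °C and 5% CO2. Transfected (FuGENE) with hTRα1 or hTRβ1 plus a SEAP reporter for 24 h, then exposed to T3 or test compound for 8-10 h. SEAP was read as A405 of p-nitrophenol (pH 9.8, 30 min, RT). EC50 was set against T3 max = 100%; mean of four experiments; α/β ratio of EC50s.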

Data set [15] has as its system Rattus norvegicus. Nature of the data set: Toxicity in cholesterol-fed Sprague-Dawley rat assessed as TSH level at 150 mg/kg/day, po qd for 1 week measured 3 to 6 hrs post last dose (reference value: 3.0 +/- 1.0 uIU/ml). The data set is classed as organism-based. Details: route oral. The conditions noted are these: in vivo.
Data set [16] relates to Rattus norvegicus. The data set is described as follows: Reduction in plasma triglyceride level in cholesterol-fed Sprague-Dawley rat at 6 mg/kg/day, po qd for 1 week measured 3 to 6 hrs post last dose (reference value: 62 +/- 25 mg/dl). The class given is functional.
For data set [17], the target named is T2, Thyroid hormone receptor alpha (Homo sapiens, UniProt P10827).
T2 sequence (P10827 whole entry): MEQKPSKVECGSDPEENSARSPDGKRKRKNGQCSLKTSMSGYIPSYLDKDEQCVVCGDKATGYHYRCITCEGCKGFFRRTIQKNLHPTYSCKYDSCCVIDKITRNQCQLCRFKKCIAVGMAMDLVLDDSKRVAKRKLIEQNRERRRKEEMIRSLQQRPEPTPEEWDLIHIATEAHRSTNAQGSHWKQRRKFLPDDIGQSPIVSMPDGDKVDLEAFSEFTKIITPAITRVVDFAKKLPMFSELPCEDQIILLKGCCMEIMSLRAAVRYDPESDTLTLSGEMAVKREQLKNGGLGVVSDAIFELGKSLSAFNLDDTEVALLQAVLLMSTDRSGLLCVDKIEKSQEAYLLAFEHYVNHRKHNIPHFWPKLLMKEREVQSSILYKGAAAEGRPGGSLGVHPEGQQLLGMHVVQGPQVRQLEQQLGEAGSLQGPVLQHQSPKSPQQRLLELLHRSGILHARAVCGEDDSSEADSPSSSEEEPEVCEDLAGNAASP
Nature of the data set: Displacement of [125I]-Triiodothyronine from human recombinant TRalpha1 ligand binding domain after 2 to 3 hrs by beta counting.

The test system of data set [18] is Rattus norvegicus. The data set is described as follows: Toxicity in cholesterol-fed Sprague-Dawley rat assessed as heart rate at 150 mg/kg/day, po qd for 1 week measured 3 to 6 hrs post last dose (reference value: 383.0 +/- 26.7 bpm). As to conditions: in vivo. Details: route oral. The data set is classed as organism-based.
For data set [19], the system named is Rattus norvegicus. Nature of the data set: Reduction in plasma LDL-cholesterol in cholesterol-fed Sprague-Dawley rat at 6 mg/kg/day, po qd for 1 week measured 3 to 6 hrs post last dose (reference value: 51 +/- 15 mg/dl). The class given is functional.
Data set [20] concerns Rattus norvegicus. Nature of the data set: Toxicity in cholesterol-fed Sprague-Dawley rat assessed as total T4 level at 30 mg/kg/day, po qd for 1 week measured 3 to 6 hrs post last dose (reference value: 3.8 +/- 0.9 ug/dl). The class given is organism-based. Details: route oral. The conditions noted are these: in vivo.
Data set [21] concerns Rattus norvegicus. The data set is described as follows: Reduction in plasma HDL-cholesterol in cholesterol-fed Sprague-Dawley rat at 30 mg/kg/day, po qd for 1 week measured 3 to 6 hrs post last dose (reference value: 22 +/- 6 mg/dl). The data set is classed as functional.
Data set [22] concerns Rattus norvegicus. Nature of the data set: Reduction in plasma total cholesterol in cholesterol-fed Sprague-Dawley rat at 30 mg/kg/day, po qd for 1 week measured 3 to 6 hrs post last dose (reference value: 190 +/- 49 mg/dl). The class given is functional.
Data set [23] has as its system Rattus norvegicus. Nature of the data set: Reduction in plasma LDL-cholesterol in cholesterol-fed Sprague-Dawley rat at 30 mg/kg/day, po qd for 1 week measured 3 to 6 hrs post last dose (reference value: 51 +/- 15 mg/dl). The class given is functional.
Data set [24] relates to Rattus norvegicus. The data set is described as follows: Reduction in plasma triglyceride level in cholesterol-fed Sprague-Dawley rat at 30 mg/kg/day, po qd for 1 week measured 3 to 6 hrs post last dose (reference value: 62 +/- 25 mg/dl). The class given is functional.
Data set [25] relates to Rattus norvegicus. The data set is described as follows: Toxicity in cholesterol-fed Sprague-Dawley rat assessed as heart rate at 30 mg/kg/day, po qd for 1 week measured 3 to 6 hrs post last dose (reference value: 383.0 +/- 26.7 bpm). As to conditions: in vivo. Details: route oral. The data set is classed as organism-based.
The subject of data set [26] is Rattus norvegicus. Nature of the data set: Toxicity in cholesterol-fed Sprague-Dawley rat assessed as TSH level at 30 mg/kg/day, po qd for 1 week measured 3 to 6 hrs post last dose (reference value: 3.0 +/- 1.0 uIU/ml). As to conditions: in vivo. Details: route oral. The class given is organism-based.
Data set [27] concerns Rattus norvegicus. Nature of the data set: Reduction in plasma free cholesterol in cholesterol-fed Sprague-Dawley rat at 30 mg/kg/day, po qd for 1 week measured 3 to 6 hrs post last dose (reference value: 36 +/- 9 mg/dl). The data set is classed as functional.
Data set [28] has as its system Rattus norvegicus. The data set is described as follows: Toxicity in cholesterol-fed Sprague-Dawley rat assessed as heart weight at 30 mg/kg/day, po qd for 1 week measured 3 to 6 hrs post last dose (reference value: 1.14 +/- 0.12 g). The class given is organism-based. Details: route oral. As to conditions: in vivo.

`Cc1ccc(NC(=O)CC(=O)O)c2ccn(Cc3ccc(O)c(C(C)C)c3)c12`: the Activity in data set [1] was determined as 2.4 µg/dL; in data set [4], 94 mg/dL; in data set [5] it was 1.9 µg/dL; in [6] it was 15 mg/dL; in data set [7], 1.12 g; in [8], 401.8 bpm. For the same compound, the Activity in [10] was determined as 20 mg/dL; in [11], 2.7 uIU/ml; in [12], 1.18 g; in data set [15] it was 1.3 uIU/ml; in [16] it was 27 mg/dL; in data set [18] it was 424.3 bpm. Also, the Activity in [19] worked out at 20 mg/dL. For the same compound, the Ratio EC50 in [2] is 7.2; in data set [14], 3.4. Also, the values for the IC50 in data set [3] and in data set [17] were 240 nM and 5200 nM, respectively. Further, the EC50 worked out at 1300 nM in data set [9] and 3100 nM in data set [13].
Take `Cc1cc2c(NC(=O)CC(=O)O)cccc2n1Cc1ccc(O)c(C(C)C)c1`: the Activity in data set [20] amounted to 2.8 µg/dL; in data set [21], 23 mg/dL; in data set [22] it was 111 mg/dL; in data set [5], 1.7 µg/dL; in data set [23], 25 mg/dL; in [24], 44 mg/dL. The Activity in data set [25] worked out at 403.2 bpm; in [12], 1.24 g; in [26], 3.1 uIU/ml; in data set [27] it was 19 mg/dL; in data set [15], 0.9 uIU/ml; in [18], 415.8 bpm. Further, in data set [28], the Activity stood at 1.13 g. Moreover, the Ratio EC50 was 16 in [2] and 4.5 in data set [14]. Also, the IC50 came to 230 nM in data set [3] and 5200 nM in data set [17]. The EC50 in data set [9] was 220 nM; in data set [13], 1700 nM.

One may read the IC50 as the concentration that inhibits the measured activity by half. For orientation: EC50 means the concentration giving half of the maximal effect.
